Shown is part of a subset that was picked to be rich in hits.
XBP1 UPR activ: adaptive UPR (XBP1) activation. CHO-XBP1 luciferase reporter, IRE1-XBP1 UPR activation, luminescence; percent of tunicamycin response, DMSO as zero. activation, % at 20 µM. hit rate 0.33% among 330,000;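 active means versus positive control, 20 µM dose yields 30% or more activation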;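 further: 100% = tunicamycin at 10 µg/mL and 0% = DMSO only wells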
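Test system: CHO-XBP1 luciferase reporter cells | Buffer or medium: Serum-containing F12 medium, 10% FBS | Schedule: 6 h compound exposure at 37 °C, 5% CO2 | Detection: Steady-Glo luciferase glow luminescence, 10 min after reagent addition | Read-out basis: Activation, % of tunicamycin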
697 NFkB inh: inhibitors of the PMA/ionomycin-induced NF-kB reporter in 697 B cells; 697 B-cell NF-kB luciferase reporter, 16 h; inhibition, % at 4 µM; hit rate 0.33% among 330,000; AID 435022; in the data active means inhibition above about 35%
CHOP inhibitor: inhibitors of CHOP induction in ER stress response | inhibition, % at 10 µM | hit rate 3.8% among 220,000 | AID 2732 | CHO-K1 CHOP-promoter luciferase, tunicamycin-induced, 15-18 h;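 active means compounds that reduced the stress-induced luciferase reporter signal by more than about 70% of percent inhibition, limit read from the data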;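 further: 0% = tunicamycin plus vehicle and 100% = wells without tunicamycin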
Jurkat NFkB inh: lowers PMA/ionomycin-induced NF-kB signal in Jurkat cells; PMA/ionomycin-induced NF-kB luciferase reporter, luminescence; inhibition, % at 4 µM; hit rate 0.53% among 330,000; AID 435003; in the data active means inhibition above about 50%
CHOP UPR activ: apoptotic UPR (CHOP) activation; CHO-CHOP luciferase reporter, luminescence; percent of tunicamycin response over DMSO baseline; activation, % at 10 µM; hit rate 0.34% among 330,000; AID 449763;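 active means at 10 µM dose, activation of 40% or more, normalized to positive control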;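 further: 100% = tunicamycin at 10 µg/mL and 0% = DMSO alone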
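Test system: CHO CHOP reporter cells. Input: 500 CHO-CHOP cells per well. Medium: F12 with 10% FBS. Technique: luciferase luminescence. Measure: percent activation relative to tunicamycin control. Dosing: 10 µM compound, 0.5% DMSO. Timing: 16-18 h cell attachment, then 6 h compound exposure, 37 °C.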
* marks the source's active call; other numbers are inactive results; / = no result shown.

SMILES | XBP1 UPR activ | 697 NFkB inh | CHOP inhibitor | Jurkat NFkB inh | CHOP UPR activ
COc1cccc(NP(=O)(Oc2ccccc2Cl)Oc2ccccc2Cl)c1 | -2.0 | -81.6 | 91.0* | 24.4 | 0.3
CCN1C[C@]2(C)CC[C@H](O)[C@@]34C5C[C@@H]6[C@@H](OC)C[C@@](O)(C5[C@H]6O)[C@@H](CC23)C14 (some centres not stated) | / | / | 24.0 | / | /
Cc1ccc(NP(=O)(Nc2ccc(C)cc2)Oc2ccccc2)cc1 | -1.3 | 14.4 | 5.7 | 5.0 | 2.6
Cc1ccc(CN2C(=O)NC(=O)C3(Cc4c(nc5ccccn5c4=O)N4CCCCCC43)C2=O)cc1 (configuration not stated) | 2.4 | -15.7 | 86.3* | 32.1 | 8.2
CCOC(=O)Cc1csc(NC(=O)c2c(O)c3ccccc3n(CCC(C)C)c2=O)n1 | -1.7 | -0.7 | 89.4* | -6.2 | 12.0
CC(O)C(C)OC(=O)[C@@H]1C[C@@H]2c3cccc4c3c(cn4C(C)C)C[C@H]2N(C)C1 (some centres not stated) | / | / | -0.4 | / | /
NC(=NCCC[C@H](N)C(=O)O)N[N+](=O)[O-] | / | / | 0.2 | / | /
Cc1ccc(N2C(=O)NC(=O)C3(Cc4ccccc4N4CCN(c5ccccc5)CC43)C2=O)cc1 (configuration not stated) | 3.6 | -39.7 | 70.5* | -14.0 | -0.2
Nc1c(C(=O)NCCc2ccccc2)c2nc3ccccc3nc2n1CCN1CCOCC1 | 2.7 | -12.3 | 88.5* | -11.0 | -0.6
C=CCNC(=O)c1c(N)n(Cc2ccco2)c2nc3ccccc3nc12 | -2.8 | 6.5 | 76.9* | 13.4 | -0.4
CC[C@H](C)[C@@H]1O[C@@]2(C=CC1C)CC1C[C@@H](CC=C(C)C(O[C@H]3CC(OC)C(O[C@H]4CC(OC)C(O)C(C)O4)C(C)O3)C(C)C=CC=C3CO[C@@H]4C(O)C(C)=C[C@@H](C(=O)O1)[C@]34O)O2 (some centres not stated) | 50.1* | -1.2 | / | 10.4 | 35.9
CCCCn1c(O)c(C=NCCCn2ccnc2)c(=O)[nH]c1=O | -8.6 | 8.4 | -3.7 | -9.5 | -2.7
COc1ccccc1N1CCN(Cc2ccc(Cl)cc2Cl)CC1 | -1.9 | 4.3 | 25.8 | -4.0 | 0.1
CCCCCCn1c(=O)c(C(=O)Nc2c(C)n(C)n(-c3ccccc3)c2=O)c(O)c2ccccc21 | 4.3 | 8.4 | 89.7* | -1.2 | 1.1
O=c1[nH]c(=O)n(CCC2=CCCCC2)c(O)c1/C=N/Nc1cccc2ccccc12 | -2.4 | 24.0 | 71.4* | 8.2 | -0.5
Cc1cccc(C)c1NC(=O)c1cccn(Cc2ccc3c(c2)OC(F)(F)O3)c1=O | 1.7 | -6.8 | 85.9* | 8.5 | 1.6
CC1(C)CN=C(Nc2ccc(F)c(Cl)c2)S1 | 2.3 | 7.4 | -13.4 | -7.7 | 2.1
O=c1cc(C(F)(F)F)c2cc3c4c(c2o1)CCCN4CCC3 | -1.3 | 5.2 | 93.1* | 25.9 | -0.3
COC12CCC3(CC1C(C)(O)C(C)(C)C)[C@H]1Cc4ccc(O)c5c4[C@@]3(CCN1CC1CC1)C2O5 (some centres not stated) | -2.7 | -5.1 | / | 0.1 | 1.1
O=P(O)(O)C(Cl)(Cl)P(=O)(O)O | / | / | 1.8 | / | /
C=CCc1cc(C=C2C(=O)N(C)C(=O)N(C)C2=O)cc(OCC)c1OCc1ccccc1 | -2.9 | -12.3 | 88.5* | -5.9 | -0.5
Cc1ccc(O)c(CN2CCN(c3ccccc3)CC2)c1 | 0.1 | -4.8 | 60.7 | -2.6 | 0.3
O=P(Nc1cccc(Cl)c1)(Oc1ccccc1)Oc1ccccc1 | -2.0 | -15.7 | -13.0 | -25.8 | 1.6
CCn1cc(C(=O)c2cccs2)c2ccccc21 | 7.5 | -6.0 | 77.2* | -22.7 | -1.3
COc1ccc(CCNC(=O)c2c(N)n(CCN3CCOCC3)c3nc4ccccc4nc23)cc1 | 1.2 | -60.1 | 75.7* | -19.7 | 3.3
SMILES | XBP1 UPR activ | 697 NFkB inh | CHOP inhibitor | Jurkat NFkB inh | CHOP UPR activ
CC(C)CC(NP(=O)(O)O[C@@H]1O[C@@H](C)[C@H](O)[C@@H](O)[C@H]1O)C(=O)NC(Cc1c[nH]c2ccccc12)C(=O)O (some centres not stated) | / | / | -10.4 | / | /
O=C(CNC(=O)c1ccc(Br)cc1)Nc1ccc(Br)cc1C(=O)c1ccccc1 | 1.0 | -17.6 | 76.9* | 10.4 | -0.3
CNS(=O)(=O)c1ccc(-c2ccc(C=C3C(=O)NC(=O)NC3=O)o2)cc1 | -1.2 | -2.1 | / | 2.5 | -2.2
O=C1NC(=O)C2(Cc3ccccc3N3CCCC32)C(=O)N1c1cccc(Cl)c1 (configuration not stated) | 1.0 | 22.2 | 11.7 | 8.7 | -0.6
Cc1cccc(CN2CCN(c3ccc(Cl)cc3)CC2)c1 | 1.3 | 5.2 | 82.6* | -1.4 | 1.2
C[C@]12CCC3C(CC[C@H]4C[C@H](O)CC[C@]34C)C1CCC2=O (some centres not stated) | -0.6 | 10.0 | / | 11.6 | 0.9
CC(C)c1ccc(N2C(=O)NC(=O)/C(=C/C=C/c3ccco3)C2=O)cc1 | / | / | 103.2* | / | /
CC(N)c1cccc(Cl)c1Cl (configuration not stated) | / | / | -3.7 | / | /
CC(C)Oc1cc(-n2c(=S)[nH]c3ccccc3c2=O)c(Cl)cc1Cl | 1.7 | -48.8 | 82.6* | -37.7 | 1.0
CC1(C)C2SCC(=O)N2CCN1CC(=O)NN (configuration not stated) | 1.2 | -10.5 | 84.0* | -11.9 | 0.4
Cc1ccc2c(c1)CC1(CN2C)C(=O)NC(=O)N(CCc2ccccc2)C1=O (configuration not stated) | -0.4 | 23.3 | 91.4* | -2.3 | -0.8
CCOc1ccccc1N=C1SCCCN1C | -1.8 | 15.2 | 32.7 | 9.2 | -2.0
Oc1ccc2c3c1O[C@H]1c4oc5ccccc5c4C[C@@]4(O)C(C2)N(CC2CC2)CCC314 (some centres not stated) | / | / | -22.8 | / | /
O=C(CSC1c2ccccc2-c2ccccc21)N/N=C/c1ccc(C(=O)O)cc1 | -1.3 | 1.1 | 5.3 | 4.5 | -2.0
CC(C)(O)[C@H]1O[C@H]2CC[C@@]3(C)[C@@](O)(CC[C@H]4Cc5c([nH]c6ccccc56)[C@@]43C)C2=CC1=O | -7.3 | -30.9 | 82.1* | 9.9 | 1.0
CCCCCCn1c(=O)c(C(=O)Nc2nc(CC(=O)OCC)cs2)c(O)c2ccccc21 | -2.0 | -52.5 | 84.5* | -19.9 | 17.9
CCCCn1c(NC(=O)c2ccc(Br)o2)c(C(=O)OCC)c2nc3ccccc3nc21 | 61.6* | 7.5 | 24.4 | 12.6 | 6.9
CN1C[C@@H](CS(=O)(=O)N(C)C)C[C@@H]2c3cccc4c3c(cn4C)C[C@H]21 | / | / | -4.5 | / | /
NS(=O)(=O)c1ccc(-c2ccc(C=C3C(=O)NC(=O)NC3=O)o2)cc1 | -1.7 | 0.6 | / | -0.4 | 2.7
CCOc1cccc(=NC2CCCCC2)c2c(C)n(C)c(C)c12 | -1.6 | 3.1 | 78.7* | 6.8 | 8.1
CCCC(C)C1C(C#N)=C(N)Oc2c1c(=O)oc1ccccc21 (configuration not stated) | -2.3 | 13.4 | 76.4* | 0.1 | 1.7
